Measurements published in ChEMBL document CHEMBL1150282, “Synthesis and biological evaluation of pyridazinone analogues as potential cardiac positron emission tomography tracers” (J Med Chem, 2008).

How the values were obtained:
[1] = Inhibition of mitochondrial complex 1 in bovine heart mitochondria assessed as effect on rate of NADH oxidation; set-up: species or system Bos taurus
How it was run: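 Bovine heart submitochondrial particles (45 µg/mL final) in 50 mM K₂HPO₄ pH 7.4 with 0.4 µM antimycin A and 2 mM KCN. Inhibitor at varying concentrations preincubated 4 min, then 100 µM decyl ubiquinone and 50 µM NADH added. NADH oxidation followed at 340 nm, 37 °C, 120 s; IC50 is concentration giving 50% inhibition.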

Blood [2] = assay: Biodistribution in Sprague-Dawley rat blood at 15 uCi, iv after 30 mins; type: ADME, organism-based; conditions: in vivo, 0.5 h
How it was run: (§1)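 Male Sprague–Dawley rats (300–400 g) anesthetized with sodium pentobarbital 50 mg/kg ip; left femoral vein cannulated; about 15 µCi radiotracer in 0.3 mL 10% ethanol saline given iv. Killed in CO₂ at 30 or 120 min (n = 3 per time point); tissues weighed and gamma-counted. Counts decay-corrected, net dose from syringe and catheter residues subtracted; expressed as %ID/g ± SD.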

[3] = Ratio of drug uptake in heart to lung of Sprague-Dawley rat at 15 uCi, iv after30 mins; type: ADME, organism-based; conditions: in vivo, 0.5 h
How it was run: (§2)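 Same rat protocol: pentobarbital-anesthetized male SD rats (300–400 g), about 15 µCi iv in 10% ethanol saline via femoral vein, three animals per point, gamma counting of weighed tissues with decay correction. Ratios formed from heart %ID/g over blood, lung, liver or femur %ID/g at 30 min post injection.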

Lung [4] = assay: Biodistribution in Sprague-Dawley rat lung at 15 uCi, iv after 120 mins; type: ADME, organism-based; conditions: in vivo, 2 h; how it was run: as §1
Lung [5] = assay: Biodistribution in Sprague-Dawley rat lung at 15 uCi, iv after 30 mins; type: ADME, organism-based; conditions: in vivo, 0.5 h; how it was run: as §1
[6] = Ratio of drug uptake in heart to femur of Sprague-Dawley rat at 15 uCi, iv after30 mins; type: ADME, organism-based; conditions: in vivo, 0.5 h; how it was run: as §2
[7] = Ratio of drug uptake in heart to blood of Sprague-Dawley rat at 15 uCi, iv after 30 mins; type: ADME, organism-based; conditions: heart and blood (heart-to-blood ratio), read-out: Activity; how it was run: as §2
Heart [8] = assay: Biodistribution in Sprague-Dawley rat heart at 15 uCi, iv after 120 mins; type: ADME, organism-based; conditions: in vivo, 2 h; how it was run: as §1
Heart [9] = assay: Biodistribution in Sprague-Dawley rat heart at 15 uCi, iv after 30 mins; type: ADME, organism-based; conditions: in vivo, 0.5 h; how it was run: as §1
Femur [10] = assay: Biodistribution in Sprague-Dawley rat femur at 15 uCi, iv after 30 mins; type: ADME, organism-based; conditions: in vivo, 0.5 h; how it was run: as §1
Blood [11] = assay: Biodistribution in Sprague-Dawley rat blood at 15 uCi, iv after 120 mins; type: ADME, organism-based; conditions: in vivo, 2 h; how it was run: as §1
Liver [12] = assay: Biodistribution in Sprague-Dawley rat liver at 15 uCi, iv after 120 mins; type: ADME, organism-based; conditions: in vivo, 2 h; how it was run: as §1
Femur [13] = assay: Biodistribution in Sprague-Dawley rat femur at 15 uCi, iv after 120 mins; type: ADME, organism-based; conditions: in vivo, 2 h; how it was run: as §1
[14] = Ratio of drug uptake in heart to liver of Sprague-Dawley rat at 15 uCi, iv after30 mins; type: ADME, organism-based; conditions: in vivo, 0.5 h; how it was run: as §2
Liver [15] = assay: Biodistribution in Sprague-Dawley rat liver at 15 uCi, iv after 30 mins; type: ADME, organism-based; conditions: in vivo, 0.5 h; how it was run: as §1

## CC(C)(C)n1ncc(OCc2ccc(-c3ccccc3)cc2)c(Cl)c1=O
[1]
  IC50: 31 nM

## CC(C)(C)n1ncc(OCc2ccc(COCCF)cc2)c(Cl)c1=O [FLURPIRIDAZ]
Blood [2]
  Drug uptake: 0.11 % ID/g
[3]
  Activity: 16.05
Lung [4]
  Drug uptake: 0.28 % ID/g
Lung [5]
  Drug uptake: 0.21 % ID/g
[6]
  Activity: 7.51
[7]
  Kp at 0.5 h: 30
[1]
  IC50: 11 nM
Heart [8]
  Drug uptake: 3.47 % ID/g
Heart [9]
  Drug uptake: 3.41 % ID/g
Femur [10]
  Drug uptake: 0.45 % ID/g
Blood [11]
  Drug uptake: 0.19 % ID/g
Liver [12]
  Drug uptake: 0.55 % ID/g
Femur [13]
  Drug uptake: 0.75 % ID/g
[14]
  Activity: 2.74
Liver [15]
  Drug uptake: 1.25 % ID/g

## CC(C)(C)c1ccc(CNc2cnn(C(C)(C)C)c(=O)c2Cl)cc1
[1]
  IC50: 4000 nM

## CCCCCCCCCCSC1N=CN(C(C)(C)C)C(=O)C1Cl (stereo not drawn)
[1]
  IC50: > 4000 nM

## Cc1c(SCc2ccc(C(C)(C)C)cc2)oc2ccccc2c1=O
[1]
  IC50: 52 nM

## CC(C)(C)c1ccc(CCOc2cnn(C(C)(C)C)c(=O)c2Cl)cc1
[1]
  IC50: 711 nM

## CC(C)(C)n1ncc(OCc2ccc(CCCCF)cc2)c(Cl)c1=O
Blood [2]
  Drug uptake: 0.11 % ID/g
[3]
  Activity: 14.93
Lung [4]
  Drug uptake: 0.18 % ID/g
Lung [5]
  Drug uptake: 0.01 % ID/g
[6]
  Activity: 6.84
[7]
  Kp at 0.5 h: 60.7
[1]
  IC50: 15 nM
Heart [8]
  Drug uptake: 2.99 % ID/g
Heart [9]
  Drug uptake: 2.94 % ID/g
Femur [10]
  Drug uptake: 0.43 % ID/g
Blood [11]
  Drug uptake: 0.04 % ID/g
Liver [12]
  Drug uptake: 0.62 % ID/g
Femur [13]
  Drug uptake: 1.16 % ID/g
[14]
  Activity: 1.45
Liver [15]
  Drug uptake: 2.03 % ID/g

## CC(C)(C)n1ncc(OCc2ccccc2)c(Cl)c1=O
[1]
  IC50: 850 nM

## CC(C)(C)n1ncc(OCc2ccc3ncccc3c2)c(Cl)c1=O
[1]
  IC50: 221 nM

## [2H]C([2H])(Oc1cnn(C(C)(C)C)c(=O)c1Cl)c1ccc(COC([2H])([2H])C([2H])([2H])F)cc1
Blood [2]
  Drug uptake: 0.08 % ID/g
[3]
  Activity: 7.33
Lung [4]
  Drug uptake: 0.13 % ID/g
Lung [5]
  Drug uptake: 0.15 % ID/g
[6]
  Activity: 4.6
[7]
  Kp at 0.5 h: 12.7
[1]
  IC50: 28 nM
Heart [8]
  Drug uptake: 1.6 % ID/g
Heart [9]
  Drug uptake: 1.09 % ID/g
Femur [10]
  Drug uptake: 0.23 % ID/g
Blood [11]
  Drug uptake: 0.1 % ID/g
Liver [12]
  Drug uptake: 0.44 % ID/g
Femur [13]
  Drug uptake: 0.78 % ID/g
[14]
  Activity: 1.7
Liver [15]
  Drug uptake: 0.64 % ID/g

## CCCCc1ccc(COc2cnn(C(C)(C)C)c(=O)c2Cl)cc1
[1]
  IC50: 17 nM

## CC(C)(C)c1ccc(CSc2cnn(C(C)(C)C)c(=O)c2Cl)cc1 [PYRIDABEN]
[1]
  IC50: 8 nM

## Cc1c(SCc2ccc(C(C)(C)C)cc2)cnn(C(C)(C)C)c1=O
[1]
  IC50: 21 nM

## CC(C)(C)c1ccc(CSc2cnn(C(C)(C)C)c(=O)c2F)cc1
[1]
  IC50: 279 nM

## C=C(C)[C@H]1Cc2c(ccc3c2O[C@@H]2COc4cc(OC)c(OC)cc4[C@@H]2C3=O)O1 [ROTENONE]
[1]
  IC50: 16 nM

## CC(F)COc1ccc(COc2cnn(C(C)(C)C)c(=O)c2Cl)cc1 (stereo not drawn)
Blood [2]
  Drug uptake: 0.09 % ID/g
[3]
  Activity: 11.41
Lung [4]
  Drug uptake: 0.06 % ID/g
Lung [5]
  Drug uptake: 0.1 % ID/g
[6]
  Activity: 0.4
[7]
  Kp at 0.5 h: 13.2
[1]
  IC50: 8 nM
Heart [8]
  Drug uptake: 1.14 % ID/g
Heart [9]
  Drug uptake: 1.15 % ID/g
Femur [10]
  Drug uptake: 2.91 % ID/g
Blood [11]
  Drug uptake: 0.04 % ID/g
Liver [12]
  Drug uptake: 0.4 % ID/g
Femur [13]
  Drug uptake: 3.91 % ID/g
[14]
  Activity: 2.62
Liver [15]
  Drug uptake: 0.44 % ID/g

## CCC(CF)Oc1ccc(COc2cnn(C(C)(C)C)c(=O)c2Cl)cc1 (stereo not drawn)
Blood [2]
  Drug uptake: 0.18 % ID/g
[3]
  Activity: 1.37
Lung [4]
  Drug uptake: 0.22 % ID/g
Lung [5]
  Drug uptake: 0.79 % ID/g
[6]
  Activity: 0.89
[7]
  Kp at 0.5 h: 6.05
[1]
  IC50: 16 nM
Heart [8]
  Drug uptake: 1.24 % ID/g
Heart [9]
  Drug uptake: 1.05 % ID/g
Femur [10]
  Drug uptake: 1.23 % ID/g
Blood [11]
  Drug uptake: 0.06 % ID/g
Liver [12]
  Drug uptake: 0.39 % ID/g
Femur [13]
  Drug uptake: 3 % ID/g
[14]
  Activity: 1.11
Liver [15]
  Drug uptake: 0.98 % ID/g

## CC(F)CCc1ccc(COc2cnn(C(C)(C)C)c(=O)c2Cl)cc1 (stereo not drawn)
Blood [2]
  Drug uptake: 0.11 % ID/g
[3]
  Activity: 12.49
Lung [4]
  Drug uptake: 0.14 % ID/g
Lung [5]
  Drug uptake: 0.18 % ID/g
[6]
  Activity: 1.98
[7]
  Kp at 0.5 h: 20.8
[1]
  IC50: 10 nM
Heart [8]
  Drug uptake: 2.14 % ID/g
Heart [9]
  Drug uptake: 2.25 % ID/g
Femur [10]
  Drug uptake: 1.14 % ID/g
Liver [12]
  Drug uptake: 0.63 % ID/g
Femur [13]
  Drug uptake: 2.38 % ID/g
[14]
  Activity: 1.78
Liver [15]
  Drug uptake: 1.27 % ID/g

## CC(C)(C)n1ncc(OCc2ccc(OCCCF)cc2)c(Cl)c1=O
Blood [2]
  Drug uptake: 0.15 % ID/g
[3]
  Activity: 5.4
Lung [4]
  Drug uptake: 0.08 % ID/g
Lung [5]
  Drug uptake: 0.24 % ID/g
[6]
  Activity: 2
[7]
  Kp at 0.5 h: 9.27
[1]
  IC50: 47 nM
Heart [8]
  Drug uptake: 0.86 % ID/g
Heart [9]
  Drug uptake: 1.31 % ID/g
Femur [10]
  Drug uptake: 0.65 % ID/g
Blood [11]
  Drug uptake: 0.07 % ID/g
Liver [12]
  Drug uptake: 0.55 % ID/g
Femur [13]
  Drug uptake: 0.76 % ID/g
[14]
  Activity: 0.77
Liver [15]
  Drug uptake: 1.7 % ID/g

## CC(C)(C)c1ccc(CCOc2ncnc3ccccc23)cc1 [FENAZAQUIN]
[1]
  IC50: 90 nM

## CC(C)(C)c1ccc(COc2cnn(C(C)(C)C)c(=O)c2Cl)cc1
[1]
  IC50: 64 nM

## Cc1c(SCc2ccc(CCCC[18F])cc2)oc2ccccc2c1=O
[1]
  IC50: 9 nM

## CCCCOc1ccc(COc2cnn(C(C)(C)C)c(=O)c2Cl)cc1
[1]
  IC50: 27 nM

## CC(C)(C)n1ncc(OCc2ccc3ccccc3c2)c(Cl)c1=O
[1]
  IC50: 60 nM

## CC(C)(C)c1ccc(CSc2cnn(C(C)(C)C)c(=O)c2CF)cc1
[1]
  IC50: 250 nM

## [18F]CCCCc1ccc(CCOc2ncnc3ccccc23)cc1
[1]
  IC50: 11 nM
